A selection: hits, their analogues and other compounds. The true share with any hit is near 1.4%.
Vif inh: HIV Vif self-association inhibitors, primary screen, imaging, HEK293T, single point; inhibition, % at 7.49 µM; HEK293T cells, Vif self-association by quenched fluorescence, 24 h; AID 602346, 2012; hit rate 0.35% among 340,000; in the data active = inhibition above about 50%, passing the limit was not always enough; inconclusive = no clear call, values can overlap the other calls; inactive = below about 31%
SR-BI uptake up: activators of SR-BI mediated DiI-HDL uptake, primary screen, ldlA[mSR-BI] CHO cells, DiI fluorescence | 3 h; 100 = double the neutral-control signal | hit rate 0.096% among 320,000 | activation, % at 12.5 µM | AID 504775, 2011;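 active = mean replicate activation of at least 60% and every replicate at or above 60%; inconclusive = mean or all-replicate condition met, but not both; inactive = mean below 60% and not all replicates reaching 60%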
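system = CHO ldlA[mSR-BI] cells, LDL receptor-null, SR-BI overexpressing | medium = Ham's F12 with 0.5% BSA, HEPES 25 mM, pH 7.4 | probe or stimulus = DiI-HDL 10 µg/mL | compound dosing = single-point compound dose | incubation = compound exposure 3 h, 37 °C | technique = DiI fluorescence, bottom read | read-out = cell-associated DiI fluorescence as measure of HDL uptake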
SR-BI HDL uptake: inhibitors of SR-BI mediated HDL lipid uptake, primary screen, ldlA[mSR-BI] cells, fluorescence, single point | ldlA[mSR-BI] CHO cells, DiI-HDL uptake fluorescence, 3 h | hit rate 0.96% among 320,000 | Scavenger receptor class B member 1 (Mus musculus), Q61009 | AID 488896, 2010 | inhibition, % at 12.5 µM;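 active = mean replicate inhibition of at least 70% and a set share of replicates each scoring 70 or more; inconclusive = meets just one of the two criteria; inactive = fails both criteria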
PKA-R1A activ: activators of PKA-R1A holoenzyme, primary screen, biochemical, fluorescence polarization, Cy5-IP20, bovine R1A, mouse PKAc; hit rate 0.083% among 340,000; PKA-R1A dissociation; scaled: DMSO 0%, 113 µM cGMP 100%; activation, % at 11.4 µM;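 active = percent activation above the mean of all tested compounds plus 3 SD, cut at about 19% in these data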;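 note: higher means more PKAc released from R1A so a rise in polarization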
PKA-R2B act: activators of PKA-R2B holoenzyme, primary screen, biochemical, fluorescence polarization, Cy5-IP20, human | activation, % at 11.4 µM | cAMP-dependent protein kinase catalytic subunit beta (Homo sapiens) + cAMP-dependent … | hit rate 0.079% among 340,000 | AID 504700, 2011 | PKA-R2B holoenzyme dissociation; R2B truncated from residue 108, S112A mutant; 0% DMSO only, 100% 113 µM cGMP;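 active = activation above a cutoff set at the mean over all compounds plus 3 SD, cut at about 18% in these data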;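 note: higher means more holoenzyme dissociation and a rise in polarization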
Target sequence (P31323 whole entry, looked up, other chains not shown, the tested form may be a part): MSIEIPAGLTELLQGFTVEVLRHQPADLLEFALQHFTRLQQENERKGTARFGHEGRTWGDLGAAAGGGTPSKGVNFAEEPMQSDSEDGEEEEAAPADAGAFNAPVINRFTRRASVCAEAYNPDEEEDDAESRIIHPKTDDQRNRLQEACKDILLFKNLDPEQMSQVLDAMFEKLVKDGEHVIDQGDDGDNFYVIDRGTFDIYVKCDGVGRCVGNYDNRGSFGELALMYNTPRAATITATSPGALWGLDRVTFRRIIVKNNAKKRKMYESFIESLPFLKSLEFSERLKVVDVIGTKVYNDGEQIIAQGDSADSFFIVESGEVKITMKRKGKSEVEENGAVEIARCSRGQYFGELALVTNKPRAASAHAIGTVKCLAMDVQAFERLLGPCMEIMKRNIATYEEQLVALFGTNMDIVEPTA
Hits are given with their value.

What do the screens show for `O=C(Nc1ccc(C(=O)N2CCOCC2)cc1)c1cc(-c2cccnc2)nc2ccc(Cl)cc12`?
Vif inh: inactive; SR-BI uptake up: inactive; SR-BI HDL uptake: 79; PKA-R1A activ: inactive; PKA-R2B act: inactive

How did COc1ccc(OC)c(Nc2nc(-c3sc(NC(=O)CC(C)C)nc3C)cs2)c1 do in these assays?
Vif inh: inactive; SR-BI uptake up: inactive; SR-BI HDL uptake: 76.3; PKA-R1A activ: inactive; PKA-R2B act: inactive

Results for COC(=O)C1=C(C(=O)OC)SC(=C2C(=S)C(C)(C)N(C(=O)C(C)C)c3ccccc32)S1 ?
SR-BI uptake up: inactive; SR-BI HDL uptake: inactive; PKA-R1A activ: inactive; PKA-R2B act: inactive

What do the screens show for `C/C(CCC1CC(C)OC1=O)=N\NC(N)=O` (centres undefined)?
Vif inh: inactive

Results for O=C(Nc1cc(Sc2ccccn2)cc([N+](=O)[O-])c1)c1ccc([N+](=O)[O-])cc1 ?
Vif inh: inactive; SR-BI uptake up: inactive; SR-BI HDL uptake: 89.8; PKA-R1A activ: inactive; PKA-R2B act: inactive

Results for Cc1ccccc1S(=O)(=O)NC(=O)C1(C)CCN1C(=O)C1(c2ccc(Cl)cc2)CCC1 (centres undefined) ?
Vif inh: inactive

Results for COc1ccc(NC(=O)Nc2cccc3[nH]c([C@@H]4O[C@H](CO)[C@@H](O)[C@H](O)[C@H]4O)nc23)cc1OC1CCCC1 ?
Vif inh: inactive

Results for C=CCN1C(=O)/C(=C2/Sc3ccc(OC)cc3N2C)SC1=Nc1ccccc1 ?
Vif inh: inactive; SR-BI uptake up: inactive; SR-BI HDL uptake: 96; PKA-R1A activ: inactive; PKA-R2B act: inactive

How did O=C(N/N=C/c1ccc2c(c1)OCO2)c1ccc(COc2cccc3cccnc23)cc1 do in these assays?
Vif inh: inactive; SR-BI uptake up: inactive; SR-BI HDL uptake: 76; PKA-R1A activ: inactive; PKA-R2B act: inactive

How did CCCOc1ccc(C2=CSC3=NCCN23)cc1 do in these assays?
Vif inh: inactive; SR-BI uptake up: inactive; SR-BI HDL uptake: inactive; PKA-R1A activ: inactive; PKA-R2B act: inactive

What do the screens show for `CCOC(=O)C1=CC[C@@H](c2ccccc2C(F)(F)F)N(S(=O)(=O)c2ccc(C)cc2)[C@H]1c1ccc(C#N)cc1`?
Vif inh: inactive

What do the screens show for `CCc1nc2ccc(C(=O)N(C)CCN(C)C)cn2c1N(C)Cc1cc2ccccc2s1`?
Vif inh: inactive

Results for COC(=O)c1ccc(N2C(=O)Nc3ccccc3N2O)cc1 ?
Vif inh: inactive; SR-BI uptake up: inactive; SR-BI HDL uptake: inactive; PKA-R1A activ: inactive; PKA-R2B act: inactive

How did CCOc1ccccc1NC(=O)C1CCN(C(=O)C2CC(=O)N(c3ccc(C)cc3)C2)CC1 (centres undefined) do in these assays?
Vif inh: inactive; PKA-R1A activ: inactive; PKA-R2B act: inactive

What do the screens show for `CC(C)(C)c1cc(C(=O)N/N=C/c2ccccn2)n[nH]1`?
Vif inh: inconclusive; SR-BI uptake up: 320.4; SR-BI HDL uptake: inactive; PKA-R1A activ: inactive; PKA-R2B act: inactive

Results for COc1ccc(NC(=O)CCCOc2ccc(Cl)c(C)c2)cc1S(=O)(=O)N1CCOCC1 ?
Vif inh: inactive; SR-BI uptake up: inactive; SR-BI HDL uptake: inactive; PKA-R1A activ: inactive; PKA-R2B act: inactive

What do the screens show for `COc1ccccc1OCCCC(=O)NCc1ccco1`?
Vif inh: 59; SR-BI uptake up: inactive; SR-BI HDL uptake: inactive; PKA-R1A activ: inactive; PKA-R2B act: inactive

Results for C=CCN1C(=O)/C(=C2/Sc3ccc(OC)cc3N2C)SC1=NCc1ccccc1 ?
Vif inh: inactive; SR-BI uptake up: inactive; SR-BI HDL uptake: inactive; PKA-R1A activ: inactive; PKA-R2B act: inactive

What do the screens show for `CC1=C/C(=N\OS(=O)(=O)c2ccccc2)C(C)=CC1=O`?
Vif inh: inactive; SR-BI uptake up: inactive; SR-BI HDL uptake: 78.6; PKA-R1A activ: inactive; PKA-R2B act: inactive

What do the screens show for `COc1cc(OC)c(NC(=O)c2ccco2)cc1Cl`?
Vif inh: inactive; SR-BI uptake up: inactive; SR-BI HDL uptake: inactive; PKA-R1A activ: inactive; PKA-R2B act: inactive

How did Cc1occc1C(=O)N/N=C/C1=C(N2CCOCC2)C(=C/c2ccc(Cl)cc2Cl)/CC1 do in these assays?
Vif inh: 132.8; SR-BI uptake up: inactive; SR-BI HDL uptake: 86.4; PKA-R1A activ: inactive; PKA-R2B act: inactive

How did CCOC(=O)c1oc2ccccc2c1NC(=O)c1cccc(OC)c1OC do in these assays?
Vif inh: inactive; SR-BI uptake up: inactive; SR-BI HDL uptake: 76.7; PKA-R1A activ: inactive; PKA-R2B act: inactive

What do the screens show for `Clc1cccc(-c2cc3nc4c(c(N5CCOCC5)n3n2)CCCC4)c1`?
Vif inh: inactive; SR-BI uptake up: inactive; SR-BI HDL uptake: 77; PKA-R1A activ: inactive; PKA-R2B act: inactive

Results for C=CCOC(=O)C1=C[C@@H](c2ccc(C(F)(F)F)cc2)C[C@@H](OCCCCO)O1 ?
Vif inh: inactive; SR-BI uptake up: inactive; SR-BI HDL uptake: inactive; PKA-R1A activ: inactive; PKA-R2B act: inactive

How did Cc1noc(/C=C/c2ccco2)c1S(=O)(=O)N1CCC(C(=O)NC(C)c2ccccc2)CC1 (centres undefined) do in these assays?
Vif inh: inactive; SR-BI uptake up: inactive; SR-BI HDL uptake: 81; PKA-R1A activ: inactive; PKA-R2B act: inactive

Results for COc1ccc(/C=C/C(=O)Oc2ccc(/C=N\NC(=O)c3ccc(F)cc3)cc2)cc1 ?
Vif inh: inactive; SR-BI uptake up: inactive; SR-BI HDL uptake: inactive; PKA-R1A activ: inactive; PKA-R2B act: inactive

What do the screens show for `COc1cc(/C=C(\C#N)C(=O)Nc2ccc(SC(F)F)cc2)cc(OC)c1OC`?
Vif inh: inactive; SR-BI uptake up: inactive; SR-BI HDL uptake: 86; PKA-R1A activ: inactive; PKA-R2B act: inactive

How did OCC1OC(n2cnc3c(NCc4ccco4)ncnc32)C(O)C1O (centres undefined) do in these assays?
Vif inh: 53.8; SR-BI uptake up: inactive; SR-BI HDL uptake: inactive; PKA-R1A activ: inactive; PKA-R2B act: inactive

How did O=[N+]([O-])c1ccc(O)c(/C=N/Nc2nn[nH]n2)c1 do in these assays?
Vif inh: inactive; SR-BI uptake up: inactive; SR-BI HDL uptake: inactive; PKA-R1A activ: inactive; PKA-R2B act: inactive

How did Cc1ccc(C(C2C(=O)CC(C)(C)CC2=O)C2C(=O)CC(C)(C)CC2=O)s1 do in these assays?
SR-BI uptake up: inactive; SR-BI HDL uptake: inactive; PKA-R1A activ: inactive; PKA-R2B act: inactive

How did CCSc1nc(N2CCCCC2)c2c(c1C#N)CCCC2 do in these assays?
Vif inh: inactive; SR-BI uptake up: inactive; SR-BI HDL uptake: 76.4; PKA-R1A activ: inactive; PKA-R2B act: inactive

Results for COc1ccc2c(c1)-c1nc(NC(=O)c3cccs3)sc1CC2 ?
Vif inh: inactive; SR-BI uptake up: inactive; SR-BI HDL uptake: 79; PKA-R1A activ: inactive; PKA-R2B act: inactive

What do the screens show for `CCCS(=O)(=O)NC(=O)C1(C)CCCN(C(=O)c2ccc(SC(F)(F)F)cc2)C1` (centres undefined)?
Vif inh: inactive
